Measurements published in PMC9177073 (Science Advances, 2022).
Structures can show the parent of a compound that is named as a salt. Residues, ends and D or L forms follow the SMILES beside them. *: point of attachment. Cbz = O=C(OCc1ccccc1)*

Key:
[1] = cited from earlier work; for ability to penetrate the blood-brain barrier: positive controls of PAMPA
proteasome activity = experiment: Proteasome activity in mouse tissue lysates after intraperitoneal injection; details: in vivo
[2] = target: proteasome (chymotrypsin-like) activity (Mus musculus, UniProt O55234); experiment: Proteasome peptidase activity in mouse brain lysates with inhibitor; assay type: biochemical; details: brains of 3-month-old mice, replicate samples incubated with inhibitor
Outline: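 Mouse brain tissue lysed mechanically in reaction buffer, with buffer volume scaled to tissue weight; the supernatant was assayed. ATP-stimulated activity used 50 mM tris-HCl pH 7.8 with 1 mM MgCl2, 0.5 mM ATP and 1 mM DTT. ATP-independent activity used 50 mM tris-HCl pH 8.0 with 1 mM MgCl2 and 1 mM DTT. Proteasome inhibitor (1 μM) was added 5 min before starting with 50 μM Suc-LLVY-AMC.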

Row | Compound | ability to penetrate the blood-brain barrier [1] | other results
1 | NCCc1ccc(O)c(O)c1 [Dopamine, Dopamine hydrobromide] | – | ability to cross the blood-brain barrier ([1]; negative control of PAMPA): unable to efficiently cross the blood-brain barrier
2 | CC(C)C[C@@H](C=O)NC(=O)[C@H](CC(C)C)NC(=O)[C@H](CC(C)C)NC(=O)OCc1ccccc1 [MG132, N-carbobenzyloxy-L-leucyl-L-leucyl-L-leucinal] (Cbz-Leu-Leu-Leu-aldehyde) | – | effect of inhibitor on the TAT1-8,9TOD-induced increase of proteasome activity (proteasome activity): could be blocked
3 | CC(C)C[C@H](NC(=O)[C@H](Cc1ccccc1)NC(=O)c1cnccn1)B(O)O [bortezomib] | – | effect of inhibitor on increased proteasome activity of NSE-PSMB5 mouse brains [2]: blocked
4 | CC(C)NCC(O)COc1cccc2ccccc12 (stereo not drawn) [propranolol, Propranolol hydrochloride] | known for their ability to penetrate the blood-brain barrier | –
5 | Tat^47–57: HIV-1 Tat-derived peptide, synthesized in-house, positive control of PAMPA | known for their ability to penetrate the blood-brain barrier | –
6 | dermorphin | known for their ability to penetrate the blood-brain barrier | –
